The record followed here is ChEMBL document CHEMBL3393009 (J Med Chem, 2015).

As a reminder, the pIC50 is −log10 of the IC50, conventionally taken in molar units.

The target of series [1] is T1, Tyrosine-protein kinase JAK1 (Homo sapiens, UniProt P23458). The series can be described thus: Inhibition of JAK1 (unknown origin).
Series [2] has as its target T2, Tyrosine-protein kinase JAK2 (Homo sapiens, UniProt O60674). The series can be described thus: Inhibition of JAK2 (unknown origin).
Series [3] has as its target T3, Leucine-rich repeat serine/threonine-protein kinase 2 (Homo sapiens, UniProt Q5S007). The series can be described thus: Inhibition of full length LRRK2 (unknown origin) expressed in HEK293 cells assessed as reduction in S935 phosphorylation incubated for 90 mins by ELISA method. Type of series: cell-based.
For series [4], the target named is Leucine-rich repeat serine/threonine-protein kinase 2 (Homo sapiens, UniProt Q5S007, G2019S). The series can be described thus: Inhibition of GST-tagged truncated human recombinant LRRK2 G2019S mutant using fluorescein-labeled LRRKtide peptide substrate incubated for 90 mins. In short, it runs like this:
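LRRK2 enzyme with fluorescein-LRRKtide in 50 mM HEPES pH 7.5, 3 mM MgCl2, 2 mM DTT, 0.01% Brij35. Final levels: 100 nM LRRKtide, 50 μM ATP, 1.7 μg/mL enzyme. Compound 11-point half-log series, top 32 μM. Reaction at room temperature, 2 h for wild type and 90 min for mutant. Stopped with EDTA plus Tb anti-phospho-ERM. TR-FRET 520/495 ratio read after 1 h. Geometric mean, n ≥ 2.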

The target in series [5] is T4, Tyrosine-protein kinase JAK3 (Homo sapiens, UniProt P52333).
T4 sequence (P52333 whole entry): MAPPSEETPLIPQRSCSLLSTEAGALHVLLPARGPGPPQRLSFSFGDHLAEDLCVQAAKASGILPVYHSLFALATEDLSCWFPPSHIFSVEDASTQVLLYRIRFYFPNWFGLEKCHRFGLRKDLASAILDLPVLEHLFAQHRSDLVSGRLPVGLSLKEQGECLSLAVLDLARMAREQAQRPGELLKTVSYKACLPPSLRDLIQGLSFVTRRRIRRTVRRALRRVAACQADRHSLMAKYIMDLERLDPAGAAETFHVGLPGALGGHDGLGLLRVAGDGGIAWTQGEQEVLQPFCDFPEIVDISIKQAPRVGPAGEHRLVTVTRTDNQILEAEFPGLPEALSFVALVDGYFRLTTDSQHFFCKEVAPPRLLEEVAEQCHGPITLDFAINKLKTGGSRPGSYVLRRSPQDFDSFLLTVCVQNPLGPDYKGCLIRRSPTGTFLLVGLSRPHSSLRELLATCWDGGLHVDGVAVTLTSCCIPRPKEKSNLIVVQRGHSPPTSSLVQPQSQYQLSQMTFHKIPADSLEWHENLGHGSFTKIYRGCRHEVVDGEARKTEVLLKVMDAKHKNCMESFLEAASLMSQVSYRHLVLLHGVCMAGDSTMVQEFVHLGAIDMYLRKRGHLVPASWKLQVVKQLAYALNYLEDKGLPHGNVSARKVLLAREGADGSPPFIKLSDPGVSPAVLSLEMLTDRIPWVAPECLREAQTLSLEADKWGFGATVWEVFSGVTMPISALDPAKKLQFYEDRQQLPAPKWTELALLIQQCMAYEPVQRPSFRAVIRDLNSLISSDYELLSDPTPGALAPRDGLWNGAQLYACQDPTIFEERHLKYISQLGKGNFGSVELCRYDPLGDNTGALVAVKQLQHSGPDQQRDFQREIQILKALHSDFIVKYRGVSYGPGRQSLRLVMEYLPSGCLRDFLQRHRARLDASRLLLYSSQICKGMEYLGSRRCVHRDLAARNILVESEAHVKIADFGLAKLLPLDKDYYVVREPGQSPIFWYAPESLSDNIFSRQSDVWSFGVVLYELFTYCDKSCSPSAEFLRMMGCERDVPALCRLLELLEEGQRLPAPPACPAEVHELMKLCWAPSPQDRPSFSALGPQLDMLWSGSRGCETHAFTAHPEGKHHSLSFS
As to the kind of experiment: Inhibition of JAK3 (unknown origin).

The nature of series [6]: Clearance in human liver microsomes. Type of series: ADME. To be noted: read-out: CLH. A digest of the protocol:
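Human liver microsomal clearance.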
Background: Liver microsomes are a subcellular fraction often used to study metabolism.

Series [7] has as its target T3, Leucine-rich repeat serine/threonine-protein kinase 2. As to the kind of experiment: Inhibition of LRRK2 in human PBMCs by ActivX KiNativ method.
For series [8], the target named is T2, Tyrosine-protein kinase JAK2. The series can be described thus: Inhibition of JAK2 (JH1 domain-catalytic) (unknown origin) at 1 uM.
The target of series [9] is T1, Tyrosine-protein kinase JAK1. The series can be described thus: Inhibition of JAK1 (JH1 domain-catalytic) (unknown origin) at 1 uM.
Series [10] has the same target. The series can be described thus: Inhibition of JAK1 (JH2 domain-pseudokinase) (unknown origin) at 1 uM.
In series [11] the target is T5, Tyrosine-protein kinase JAK3 (Homo sapiens) (UniProt P52333).
T5 sequence (whole entry): T4 sequence (P52333 whole entry)
As to the kind of experiment: Inhibition of JAK3 (JH1 domain-catalytic) (unknown origin) at 1 uM.

pIC50: −log10 of the molar value. Active and inactive are the calls of the source. The calls are words filed in the database; no cut-off is given here.

T1 sequence (P23458 whole entry): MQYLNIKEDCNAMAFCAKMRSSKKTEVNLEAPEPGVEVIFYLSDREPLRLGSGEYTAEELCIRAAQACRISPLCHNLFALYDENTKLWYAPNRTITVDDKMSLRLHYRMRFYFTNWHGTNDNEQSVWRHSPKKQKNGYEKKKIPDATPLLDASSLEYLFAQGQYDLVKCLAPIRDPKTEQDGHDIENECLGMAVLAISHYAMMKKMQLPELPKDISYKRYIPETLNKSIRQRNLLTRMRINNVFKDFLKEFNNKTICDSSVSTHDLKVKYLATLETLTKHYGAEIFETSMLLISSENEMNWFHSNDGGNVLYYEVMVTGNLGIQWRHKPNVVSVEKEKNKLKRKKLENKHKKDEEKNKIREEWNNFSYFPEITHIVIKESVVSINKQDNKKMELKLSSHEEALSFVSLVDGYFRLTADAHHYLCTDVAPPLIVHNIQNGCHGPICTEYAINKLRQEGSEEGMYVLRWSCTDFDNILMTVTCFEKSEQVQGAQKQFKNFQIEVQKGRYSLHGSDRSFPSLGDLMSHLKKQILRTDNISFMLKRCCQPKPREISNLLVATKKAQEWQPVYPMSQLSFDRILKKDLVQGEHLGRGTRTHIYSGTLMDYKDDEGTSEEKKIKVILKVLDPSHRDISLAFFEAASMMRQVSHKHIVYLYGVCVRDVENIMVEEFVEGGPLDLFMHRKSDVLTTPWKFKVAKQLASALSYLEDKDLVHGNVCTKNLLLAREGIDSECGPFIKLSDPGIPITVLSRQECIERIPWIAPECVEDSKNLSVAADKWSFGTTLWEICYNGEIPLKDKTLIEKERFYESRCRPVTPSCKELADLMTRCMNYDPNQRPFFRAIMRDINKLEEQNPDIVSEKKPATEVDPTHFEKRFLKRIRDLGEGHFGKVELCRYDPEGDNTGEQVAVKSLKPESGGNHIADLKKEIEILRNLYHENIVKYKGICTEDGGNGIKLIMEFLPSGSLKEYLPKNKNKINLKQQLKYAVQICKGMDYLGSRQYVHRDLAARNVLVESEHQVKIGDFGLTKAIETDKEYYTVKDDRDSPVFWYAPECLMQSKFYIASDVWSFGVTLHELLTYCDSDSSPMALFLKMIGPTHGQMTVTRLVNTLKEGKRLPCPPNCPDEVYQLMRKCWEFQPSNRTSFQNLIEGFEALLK
T3 sequence (Q5S007 whole entry, the tested form may be a part): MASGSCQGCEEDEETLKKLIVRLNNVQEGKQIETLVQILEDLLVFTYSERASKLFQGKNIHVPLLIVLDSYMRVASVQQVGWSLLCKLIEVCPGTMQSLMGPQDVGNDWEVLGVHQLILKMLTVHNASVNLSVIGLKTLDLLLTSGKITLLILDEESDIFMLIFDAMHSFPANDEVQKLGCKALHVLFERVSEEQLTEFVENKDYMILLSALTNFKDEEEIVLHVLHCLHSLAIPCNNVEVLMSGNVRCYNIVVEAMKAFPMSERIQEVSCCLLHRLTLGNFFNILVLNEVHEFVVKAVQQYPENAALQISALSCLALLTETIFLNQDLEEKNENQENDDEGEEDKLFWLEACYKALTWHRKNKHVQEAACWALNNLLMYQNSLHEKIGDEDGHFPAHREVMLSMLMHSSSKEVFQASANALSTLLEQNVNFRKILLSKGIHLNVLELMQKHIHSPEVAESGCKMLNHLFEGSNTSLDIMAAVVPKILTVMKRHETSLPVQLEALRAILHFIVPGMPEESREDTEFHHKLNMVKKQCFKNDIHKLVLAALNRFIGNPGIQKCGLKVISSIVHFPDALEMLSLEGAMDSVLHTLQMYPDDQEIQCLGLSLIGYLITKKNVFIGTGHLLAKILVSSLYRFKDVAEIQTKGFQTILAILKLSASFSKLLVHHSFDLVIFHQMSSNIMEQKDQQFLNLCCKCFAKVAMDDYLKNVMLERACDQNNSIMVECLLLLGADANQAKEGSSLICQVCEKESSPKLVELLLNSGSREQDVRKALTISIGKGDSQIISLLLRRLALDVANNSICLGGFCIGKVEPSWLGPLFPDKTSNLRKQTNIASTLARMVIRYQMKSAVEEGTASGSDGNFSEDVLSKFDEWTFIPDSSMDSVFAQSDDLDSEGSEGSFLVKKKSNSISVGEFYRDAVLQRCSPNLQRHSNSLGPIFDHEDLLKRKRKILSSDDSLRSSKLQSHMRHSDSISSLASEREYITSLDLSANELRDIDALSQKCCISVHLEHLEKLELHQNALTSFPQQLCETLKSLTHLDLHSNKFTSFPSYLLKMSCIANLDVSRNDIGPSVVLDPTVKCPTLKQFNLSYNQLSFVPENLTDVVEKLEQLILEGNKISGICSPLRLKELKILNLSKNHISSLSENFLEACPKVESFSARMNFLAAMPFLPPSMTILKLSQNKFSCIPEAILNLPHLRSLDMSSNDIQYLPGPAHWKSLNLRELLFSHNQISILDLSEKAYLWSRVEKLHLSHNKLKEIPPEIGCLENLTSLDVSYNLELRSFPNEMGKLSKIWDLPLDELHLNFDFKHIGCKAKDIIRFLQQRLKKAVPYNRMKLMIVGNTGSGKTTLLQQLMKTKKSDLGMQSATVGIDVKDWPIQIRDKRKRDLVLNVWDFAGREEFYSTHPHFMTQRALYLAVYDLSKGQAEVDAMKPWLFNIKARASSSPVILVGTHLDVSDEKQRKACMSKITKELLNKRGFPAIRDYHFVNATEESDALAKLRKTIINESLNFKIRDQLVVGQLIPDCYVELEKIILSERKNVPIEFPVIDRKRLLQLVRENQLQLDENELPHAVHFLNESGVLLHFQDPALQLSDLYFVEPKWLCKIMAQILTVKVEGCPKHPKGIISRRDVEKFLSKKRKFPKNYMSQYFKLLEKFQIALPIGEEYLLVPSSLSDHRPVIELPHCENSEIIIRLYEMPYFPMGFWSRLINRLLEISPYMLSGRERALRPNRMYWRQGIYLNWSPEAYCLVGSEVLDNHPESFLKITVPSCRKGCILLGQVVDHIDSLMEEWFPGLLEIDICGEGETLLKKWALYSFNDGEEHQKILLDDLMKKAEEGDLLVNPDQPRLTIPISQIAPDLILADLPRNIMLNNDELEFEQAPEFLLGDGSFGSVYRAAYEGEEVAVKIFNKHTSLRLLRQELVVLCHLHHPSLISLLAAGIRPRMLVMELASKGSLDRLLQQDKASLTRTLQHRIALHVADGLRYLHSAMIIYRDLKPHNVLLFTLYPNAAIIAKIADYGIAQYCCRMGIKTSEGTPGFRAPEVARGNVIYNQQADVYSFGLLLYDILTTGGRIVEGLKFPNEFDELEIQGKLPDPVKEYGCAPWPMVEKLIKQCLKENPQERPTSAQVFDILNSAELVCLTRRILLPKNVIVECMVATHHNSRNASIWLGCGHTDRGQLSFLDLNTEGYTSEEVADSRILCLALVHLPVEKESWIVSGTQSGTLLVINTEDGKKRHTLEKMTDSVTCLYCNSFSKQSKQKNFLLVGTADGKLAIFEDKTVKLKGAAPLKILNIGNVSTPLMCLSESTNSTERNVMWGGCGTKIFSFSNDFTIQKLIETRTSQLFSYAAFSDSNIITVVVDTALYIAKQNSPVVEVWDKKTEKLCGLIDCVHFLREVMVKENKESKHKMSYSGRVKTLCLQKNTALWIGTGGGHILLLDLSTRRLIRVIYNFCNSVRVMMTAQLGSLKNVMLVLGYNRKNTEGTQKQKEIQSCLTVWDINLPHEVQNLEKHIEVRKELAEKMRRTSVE
T2 sequence (O60674 whole entry): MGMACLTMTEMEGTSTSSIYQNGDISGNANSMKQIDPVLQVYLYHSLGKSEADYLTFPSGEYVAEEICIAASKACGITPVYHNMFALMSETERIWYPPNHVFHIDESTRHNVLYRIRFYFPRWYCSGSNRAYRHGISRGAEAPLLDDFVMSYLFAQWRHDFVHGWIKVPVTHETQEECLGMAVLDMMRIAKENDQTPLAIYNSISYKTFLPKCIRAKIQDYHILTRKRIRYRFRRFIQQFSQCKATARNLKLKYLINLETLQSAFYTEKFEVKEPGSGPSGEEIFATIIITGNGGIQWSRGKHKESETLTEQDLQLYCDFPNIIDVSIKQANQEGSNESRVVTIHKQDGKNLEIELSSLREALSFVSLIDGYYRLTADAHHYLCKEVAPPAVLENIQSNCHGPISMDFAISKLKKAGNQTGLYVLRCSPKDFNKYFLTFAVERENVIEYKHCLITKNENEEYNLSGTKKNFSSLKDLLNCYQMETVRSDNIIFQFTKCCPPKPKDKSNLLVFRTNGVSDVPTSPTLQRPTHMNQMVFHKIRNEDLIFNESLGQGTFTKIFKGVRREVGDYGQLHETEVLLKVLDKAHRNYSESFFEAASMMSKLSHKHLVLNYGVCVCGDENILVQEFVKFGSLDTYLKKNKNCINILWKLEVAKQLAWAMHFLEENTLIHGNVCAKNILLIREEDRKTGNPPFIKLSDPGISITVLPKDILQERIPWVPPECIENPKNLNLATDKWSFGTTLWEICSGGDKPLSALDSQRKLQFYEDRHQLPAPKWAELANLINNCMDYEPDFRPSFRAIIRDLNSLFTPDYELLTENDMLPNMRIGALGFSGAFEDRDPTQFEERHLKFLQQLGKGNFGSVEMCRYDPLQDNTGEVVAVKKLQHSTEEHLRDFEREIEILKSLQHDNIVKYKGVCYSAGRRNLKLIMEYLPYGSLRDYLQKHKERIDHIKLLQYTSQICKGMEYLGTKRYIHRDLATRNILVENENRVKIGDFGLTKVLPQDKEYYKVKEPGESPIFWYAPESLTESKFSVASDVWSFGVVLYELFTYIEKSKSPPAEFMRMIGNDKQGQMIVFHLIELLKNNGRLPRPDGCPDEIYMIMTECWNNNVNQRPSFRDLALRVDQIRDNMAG
Chain of Leucine-rich repeat serine/threonine-protein kinase 2 (Homo sapiens, UniProt Q5S007, G2019S) (Q5S007 whole entry G2019S, the tested form may be a part): as the sequence (Q5S007 whole entry, the tested form may be a part) above, with G2019S counted along it

For `C[C@H]1CCCN(c2ncnc3[nH]cc(-c4cccc(C#N)c4)c23)C1`, the pIC50 in [1] was 5.79; in series [2], 6.24; in [3], 6.68; in series [4], 7.31; in [5], 7.27. In addition, the CLint scaled in series [6] was found to be 220 mL/min/kg.
Take `CN(C)c1ncnc2[nH]cc(-c3cccc(C#N)c3)c12`: the negative-log IC50 (pIC50) in [7] was 7.38; in series [3] it was 7.05. Moreover, the inhibition entry in series [8], in [9], in series [10] and in [11] was “inactive” in each case. For the same molecule, the CLint scaled in [6] was found to be 70 mL/min/kg.
